Tests used:
[1] = Plasma midazolam pharmacokinetics after 2 mg oral doses on day 1 and day 16; details: for AUC(0-t) / AUC(0-inf) / Cmax / half-life: human, plasma; for AUC(0-inf): AUCinf; for half-life: t1/2, Group B (midazolam alone)
[2] = Safety: adverse event reports and clinical laboratory assessments; assay type: in vivo, human
Outline: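 Open-label parallel-group study in postmenopausal women with osteoporosis, randomised 2:1. […] Group B received midazolam only. Adverse events recorded at any time through day 47 follow-up. Clinical laboratory tests at screening (21 days pre-treatment) and day 17. All treated subjects analysed.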

[3] = 2 mg oral midazolam dose; sample collection at 0.25 h; ref Winter et al. [2013]; cited from earlier work
CYP3A4 [4] = details: healthy volunteers; ref Gupta et al. [2012]; cited from earlier work
[5] = Serum denosumab concentration by validated ELISA; assay type: in vivo, human; details: day 16 (14 days after a 60 mg SC dose); Group A
RANKL = assay: Serum C-telopeptide; assay type: in vivo, human; details: Group A; denosumab 60 mg SC on day 2
CYP3A4 [6] = assay type: in vivo, human; details: single 60 mg SC dose of denosumab; postmenopausal women with osteoporosis
[7] = 60 mg SC dose; ref Bekker et al. [2004]; cited from earlier work
[8] = Group A (midazolam + denosumab), N = 17
[9] = Group B (midazolam alone), period effect, n = 8
[10] = po, 2 mg, Group B (midazolam alone), day 1, 2 mg oral, mean (SD), N = 8
[11] = po, 2 mg, Group B (midazolam alone), day 16, 2 mg oral, mean (SD), N = 8

Question: Which “AUC0–inf, ratio of day 16/day 1, LS mean” value [1, 8] does the source give for `Cc1ncc2n1-c1ccc(Cl)cc1C(c1ccccc1F)=NC2` [midazolam] here?
Answer: 1.02

Question: And the “AUC0–t, ratio of day 16/day 1, LS mean” value [1, 8]?
Answer: 1.02

Question: And the “Cmax, ratio of day 16/day 1, LS mean” value [1, 8]?
Answer: 1.04

Question: And the AUCinf ([1]; Group A, day 1, midazolam 2 mg oral, mean (SD), N = 17)?
Answer: 35.6 (16.4) ng·h/mL

Question: And the Tmax ([1]; Group B (midazolam alone), day 16, 2 mg oral, median (range), N = 8)?
Answer: 0.5 (0.5–1.0) hr

Question: And the “AUC0–inf, point estimate for the ratio of the least square means (day 16/day 1)” value [1, 9]?
Answer: 0.98

Question: What about the “AUC0–t, point estimate for the ratio of the least square means (day 16/day 1)” value [1, 9] of the same compound?
Answer: 0.98

Question: What about the “Cmax, point estimate for the ratio of the least square means (day 16/day 1)” value ([1]; Group B (midazolam alone), period effect, n = 8, 90% CI 0.82 to 1.33) of the same compound?
Answer: 1.05

Question: What about the AUC(0-t) ([1]; oral) of the same compound?
Answer: 31 ng·h/mL

Question: And the AUC(0-t) ([1]; po, 2 mg)?
Answer: 30.4 ng·h/mL

Question: And the AUC(0-inf) [1, 10]?
Answer: 31 ng·h/mL

Question: And the AUC(0-inf) [1, 11]?
Answer: 29.3 ng·h/mL

Question: What about the Cmax [1, 10] of the same compound?
Answer: 11.3 ng/mL

Question: What about the Cmax [1, 11] of the same compound?
Answer: 10.9 ng/mL

Question: What about the half-life ([1]; po, 2 mg, day 1, 2 mg oral, mean (SD), N = 8) of the same compound?
Answer: 6.2 h

Question: And the half-life ([1]; po, 2 mg, day 16, 2 mg oral, mean (SD), N = 8)?
Answer: 6.22 h

Question: What about the somnolence incidence ([2]; Group A, day 1 (prior to administration of denosumab), 7 of 19 subjects) of the same compound?
Answer: 37%

Question: And the somnolence incidence ([2]; Group B, day 1, 2 of 8 subjects)?
Answer: 25%

Question: What about the somnolence incidence ([2]; day 16 (after the second midazolam dose)) of the same compound?
Answer: no subjects

Question: What about the somnolence incidence ([2]; days 2 to 15) of the same compound?
Answer: no subjects

Question: And the “changes in clinical laboratory values from baseline” value ([2]; screening to day 17)?
Answer: unremarkable

Question: And the “deaths, withdrawal due to adverse events, serious adverse events” value ([2]; whole study)?
Answer: No deaths, withdrawal due to adverse events, or serious adverse events

Question: What about the “mean Cmax” value [3] of the same compound?
Answer: 11.9 ng/mL

Question: Which “effects on CYP3A4 activity (midazolam pharmacokinetics)” value (CYP3A4 [4]) does the source give for `C[C@@H]1CCN(C(=O)CC#N)C[C@@H]1N(C)c1ncnc2[nH]ccc12` [tofacitinib] here?
Answer: lack of effects

Question: What does the source list for “denosumab: fully human monoclonal immunoglobulin G2 (IgG2) that binds to and neutralizes RANKL activity”?
Answer: serum denosumab concentration, mean (SD) [5]: 5790 (1800) ng/mL; sCTX concentrations on day 16 lower than those on day 2, on average (RANKL): ~81%; effect on CYP3A4 activity (based on midazolam pharmacokinetics) (CYP3A4 [6]): no effect; time by which maximal pharmacodynamic effects are observed [7]: ≤ 1 week

Source: PMC4184705 (Pharmacology Research & Perspectives, 2014)
